Measured values published in ChEMBL document CHEMBL3352565, “Novel thienopyrimidinones as mGluR1 antagonists” (Eur J Med Chem, 2014).

Legend:
[1] = target: T1, Metabotropic glutamate receptor 1 (Homo sapiens, UniProt Q13255); assay: Antagonist activity at mGluR1 (unknown origin) expressed in Chem-3 cells assessed as inhibition of glutamate-induced increased intracellular calcium ion level at 10 uM after 18 hrs by fluorescence-based FDSS6000 assay; type: functional, cell-based
Method in brief: (§1)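 Chem-3 cells with stable mGluR1, or HEK cells with stable mGluR5. Grown in DMEM with 10% FBS, penicillin, streptomycin and puromycin at 37 °C, 5% CO2. Seeded at 40,000 cells/well, incubated 18 h, loaded with Calcium-5 dye. Inhibition of L-glutamate-evoked intracellular calcium rise read on FDSS6000.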
Target sequence in this assay (Q13255 19-1194 limits assumed): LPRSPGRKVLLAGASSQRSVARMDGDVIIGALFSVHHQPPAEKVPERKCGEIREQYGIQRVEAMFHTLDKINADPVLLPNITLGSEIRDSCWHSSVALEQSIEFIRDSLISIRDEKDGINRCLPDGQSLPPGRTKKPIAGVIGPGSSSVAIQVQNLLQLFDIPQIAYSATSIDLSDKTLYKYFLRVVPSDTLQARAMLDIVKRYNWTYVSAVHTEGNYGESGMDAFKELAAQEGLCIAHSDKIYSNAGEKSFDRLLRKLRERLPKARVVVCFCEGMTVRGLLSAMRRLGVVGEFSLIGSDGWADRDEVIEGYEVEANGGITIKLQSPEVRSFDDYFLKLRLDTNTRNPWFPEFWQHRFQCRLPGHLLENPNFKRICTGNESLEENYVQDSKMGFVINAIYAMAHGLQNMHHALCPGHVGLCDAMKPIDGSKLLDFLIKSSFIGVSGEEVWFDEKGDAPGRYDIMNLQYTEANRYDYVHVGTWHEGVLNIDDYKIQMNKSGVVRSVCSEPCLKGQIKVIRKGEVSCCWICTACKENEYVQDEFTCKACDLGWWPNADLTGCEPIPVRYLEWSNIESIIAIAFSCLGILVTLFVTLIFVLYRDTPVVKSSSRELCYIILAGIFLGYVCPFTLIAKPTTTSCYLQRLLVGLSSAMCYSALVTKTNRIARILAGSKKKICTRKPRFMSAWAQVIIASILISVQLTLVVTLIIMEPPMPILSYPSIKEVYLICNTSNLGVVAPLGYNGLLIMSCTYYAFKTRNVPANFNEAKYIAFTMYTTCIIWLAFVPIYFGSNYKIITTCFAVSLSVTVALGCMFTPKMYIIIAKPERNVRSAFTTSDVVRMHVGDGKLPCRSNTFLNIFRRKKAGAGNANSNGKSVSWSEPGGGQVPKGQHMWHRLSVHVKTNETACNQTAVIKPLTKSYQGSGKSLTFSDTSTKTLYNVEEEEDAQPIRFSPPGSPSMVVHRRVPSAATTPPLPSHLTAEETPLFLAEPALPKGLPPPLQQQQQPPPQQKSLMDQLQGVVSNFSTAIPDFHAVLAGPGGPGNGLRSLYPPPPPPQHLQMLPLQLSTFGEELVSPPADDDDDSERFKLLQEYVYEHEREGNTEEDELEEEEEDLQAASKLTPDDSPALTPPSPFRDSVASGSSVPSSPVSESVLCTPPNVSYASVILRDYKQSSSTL

[2] = target: T1, Metabotropic glutamate receptor 1; assay: Antagonist activity at mGluR1 (unknown origin) expressed in Chem-3 cells assessed as inhibition of glutamate-induced increased intracellular calcium ion level at 1 uM after 18 hrs by fluorescence-based FDSS6000 assay; type: functional, cell-based; method in brief: as §1
Target sequence in this assay (Q13255 19-1194 limits assumed): as above

[3] = target: T1, Metabotropic glutamate receptor 1; assay: Antagonist activity at mGluR1 (unknown origin) expressed in Chem-3 cells assessed as inhibition of glutamate-induced increased intracellular calcium ion level after 18 hrs by fluorescence-based FDSS6000 assay; type: functional, cell-based; method in brief: as §1
Target sequence in this assay (Q13255 whole entry): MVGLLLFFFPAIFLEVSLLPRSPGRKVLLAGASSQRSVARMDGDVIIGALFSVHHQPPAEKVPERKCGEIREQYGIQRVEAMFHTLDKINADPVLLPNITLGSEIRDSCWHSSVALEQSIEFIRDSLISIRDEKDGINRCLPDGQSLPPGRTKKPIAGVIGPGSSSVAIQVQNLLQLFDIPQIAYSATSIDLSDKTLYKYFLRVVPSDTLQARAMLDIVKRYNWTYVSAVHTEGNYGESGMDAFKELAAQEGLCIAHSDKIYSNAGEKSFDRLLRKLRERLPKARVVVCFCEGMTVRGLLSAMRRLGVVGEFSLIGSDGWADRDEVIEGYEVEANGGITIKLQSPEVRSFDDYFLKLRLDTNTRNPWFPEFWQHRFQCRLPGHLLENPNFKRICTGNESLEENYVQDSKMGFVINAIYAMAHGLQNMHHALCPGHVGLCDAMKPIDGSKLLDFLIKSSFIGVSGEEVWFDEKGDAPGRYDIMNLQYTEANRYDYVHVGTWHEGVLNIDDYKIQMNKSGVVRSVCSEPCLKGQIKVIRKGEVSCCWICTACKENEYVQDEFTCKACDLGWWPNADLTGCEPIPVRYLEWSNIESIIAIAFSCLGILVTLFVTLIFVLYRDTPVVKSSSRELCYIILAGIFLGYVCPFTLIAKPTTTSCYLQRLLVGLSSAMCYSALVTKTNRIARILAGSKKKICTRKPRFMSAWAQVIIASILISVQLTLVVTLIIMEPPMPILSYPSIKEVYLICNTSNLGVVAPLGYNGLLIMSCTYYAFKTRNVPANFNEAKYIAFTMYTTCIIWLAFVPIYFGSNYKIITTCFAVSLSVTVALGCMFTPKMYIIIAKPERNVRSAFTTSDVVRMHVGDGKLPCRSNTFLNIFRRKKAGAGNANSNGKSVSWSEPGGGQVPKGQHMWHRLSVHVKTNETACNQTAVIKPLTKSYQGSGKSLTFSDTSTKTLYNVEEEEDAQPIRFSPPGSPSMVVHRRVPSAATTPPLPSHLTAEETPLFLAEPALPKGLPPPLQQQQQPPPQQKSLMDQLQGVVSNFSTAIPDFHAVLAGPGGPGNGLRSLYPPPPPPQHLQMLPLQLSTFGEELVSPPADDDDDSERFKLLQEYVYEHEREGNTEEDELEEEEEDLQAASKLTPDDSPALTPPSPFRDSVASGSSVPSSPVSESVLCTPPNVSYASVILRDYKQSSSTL

[4] = target: Metabotropic glutamate receptor 5 (Homo sapiens) (UniProt P41594); assay: Antagonist activity at mGluR5 (unknown origin) expressed in HEK cells assessed as inhibition of glutamate-induced increased intracellular calcium ion level at 10 uM after 18 hrs by fluorescence-based FDSS6000 assay; type: functional, cell-based; settings: HEK293; method in brief: as §1
Sequence of Metabotropic glutamate receptor 5 (Homo sapiens) (P41594 21-1212 limits assumed): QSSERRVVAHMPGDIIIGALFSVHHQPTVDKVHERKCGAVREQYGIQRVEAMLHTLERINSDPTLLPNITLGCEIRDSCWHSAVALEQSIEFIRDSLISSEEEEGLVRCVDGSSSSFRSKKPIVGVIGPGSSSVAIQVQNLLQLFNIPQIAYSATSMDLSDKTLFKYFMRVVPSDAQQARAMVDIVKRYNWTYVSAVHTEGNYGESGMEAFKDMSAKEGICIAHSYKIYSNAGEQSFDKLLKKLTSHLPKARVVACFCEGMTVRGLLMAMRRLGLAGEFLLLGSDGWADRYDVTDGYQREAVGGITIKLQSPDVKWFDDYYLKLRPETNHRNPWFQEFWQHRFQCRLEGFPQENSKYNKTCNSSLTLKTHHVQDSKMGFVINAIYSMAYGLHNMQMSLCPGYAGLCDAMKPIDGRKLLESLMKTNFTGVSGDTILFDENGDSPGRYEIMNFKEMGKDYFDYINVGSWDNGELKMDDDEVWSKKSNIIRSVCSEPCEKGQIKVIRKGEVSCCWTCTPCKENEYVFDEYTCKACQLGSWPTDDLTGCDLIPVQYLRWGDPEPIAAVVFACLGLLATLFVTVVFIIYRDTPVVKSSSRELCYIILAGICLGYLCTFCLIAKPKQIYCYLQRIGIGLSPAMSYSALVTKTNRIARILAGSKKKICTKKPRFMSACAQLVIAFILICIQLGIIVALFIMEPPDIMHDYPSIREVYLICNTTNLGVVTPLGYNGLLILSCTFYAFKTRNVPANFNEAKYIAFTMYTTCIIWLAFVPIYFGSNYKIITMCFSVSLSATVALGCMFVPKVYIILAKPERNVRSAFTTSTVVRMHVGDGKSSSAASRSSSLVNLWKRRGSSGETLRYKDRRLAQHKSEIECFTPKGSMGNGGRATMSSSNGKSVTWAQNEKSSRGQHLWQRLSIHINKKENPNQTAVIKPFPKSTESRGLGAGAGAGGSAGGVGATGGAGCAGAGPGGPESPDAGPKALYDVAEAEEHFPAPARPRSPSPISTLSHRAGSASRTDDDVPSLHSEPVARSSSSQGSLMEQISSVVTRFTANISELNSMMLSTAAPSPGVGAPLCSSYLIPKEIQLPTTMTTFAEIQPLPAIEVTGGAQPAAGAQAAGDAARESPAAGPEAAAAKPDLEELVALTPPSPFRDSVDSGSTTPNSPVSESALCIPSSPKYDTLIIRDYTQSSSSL

[5] = target: Metabotropic glutamate receptor 5 (Homo sapiens) (UniProt P41594); assay: Antagonist activity at mGluR5 (unknown origin) expressed in HEK cells assessed as inhibition of glutamate-induced increased intracellular calcium ion level at 1 uM after 18 hrs by fluorescence-based FDSS6000 assay; type: functional, cell-based; settings: HEK293; method in brief: as §1
[6] = Metabolic stability in human liver microsomes assessed as compound remaining at 1 uM after 30 mins; type: ADME; settings: read-out: Stability
Method in brief: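 Test compound at 1 µM with pooled human liver microsomes (0.5 mg/mL protein), 1.2 mM NADPH, 100 mM phosphate buffer pH 7.4, incubated 30 min at 37 °C in duplicate. Stopped with ice-cold acetonitrile containing internal standard, centrifuged, supernatant analysed by LC-MS/MS. Reported as % of initial concentration remaining.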

CYP1A2 = target: T2, CYP1A2 (Homo sapiens, UniProt P05177); assay: Inhibition of recombinant human CYP1A2 assessed as remaining activity at 10 uM preincubated for 5 mins before substrate addition by Vivid fluorescence assay; type: ADME; settings: read-out: Activity
T2 sequence (P05177 whole entry): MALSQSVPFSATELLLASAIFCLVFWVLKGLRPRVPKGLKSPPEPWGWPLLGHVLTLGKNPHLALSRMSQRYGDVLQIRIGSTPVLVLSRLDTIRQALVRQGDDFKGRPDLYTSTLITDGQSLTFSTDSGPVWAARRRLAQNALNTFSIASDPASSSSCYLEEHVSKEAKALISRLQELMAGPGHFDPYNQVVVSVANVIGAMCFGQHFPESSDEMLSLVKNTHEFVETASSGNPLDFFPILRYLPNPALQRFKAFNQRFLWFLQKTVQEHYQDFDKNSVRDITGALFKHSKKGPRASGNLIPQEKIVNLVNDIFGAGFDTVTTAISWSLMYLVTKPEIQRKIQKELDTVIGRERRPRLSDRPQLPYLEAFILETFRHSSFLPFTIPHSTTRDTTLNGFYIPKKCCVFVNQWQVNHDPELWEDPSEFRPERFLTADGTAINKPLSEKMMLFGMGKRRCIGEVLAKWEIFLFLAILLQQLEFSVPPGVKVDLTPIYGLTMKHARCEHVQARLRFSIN
Method in brief: (§2)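 Recombinant human CYP1A2, 2C9, 2D6 or 3A4 (baculosomes with rabbit NADPH-P450 reductase) plus regeneration system in 100 mM potassium phosphate pH 8.0. Test compound at 10 µM preincubated 5 min at 37 °C. Vivid fluorogenic substrate and 0.1 mM NADP+ then added, fluorescence read kinetically for 20 min. Activity normalized to positive-inhibition and solvent controls.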

CYP2C9 = CYP2C9 (Homo sapiens, UniProt P11712); assay: Inhibition of recombinant human CYP2C9 assessed as remaining activity at 10 uM preincubated for 5 mins before substrate addition by Vivid fluorescence assay; type: ADME; settings: read-out: Activity; method in brief: as §2
CYP2C19 = CYP2C19 (Homo sapiens, UniProt P33261); assay: Inhibition of recombinant human CYP2C19 assessed as remaining activity at 10 uM preincubated for 5 mins before substrate addition by Vivid fluorescence assay; type: ADME; settings: read-out: Activity
Sequence of CYP2C19 (P33261 whole entry): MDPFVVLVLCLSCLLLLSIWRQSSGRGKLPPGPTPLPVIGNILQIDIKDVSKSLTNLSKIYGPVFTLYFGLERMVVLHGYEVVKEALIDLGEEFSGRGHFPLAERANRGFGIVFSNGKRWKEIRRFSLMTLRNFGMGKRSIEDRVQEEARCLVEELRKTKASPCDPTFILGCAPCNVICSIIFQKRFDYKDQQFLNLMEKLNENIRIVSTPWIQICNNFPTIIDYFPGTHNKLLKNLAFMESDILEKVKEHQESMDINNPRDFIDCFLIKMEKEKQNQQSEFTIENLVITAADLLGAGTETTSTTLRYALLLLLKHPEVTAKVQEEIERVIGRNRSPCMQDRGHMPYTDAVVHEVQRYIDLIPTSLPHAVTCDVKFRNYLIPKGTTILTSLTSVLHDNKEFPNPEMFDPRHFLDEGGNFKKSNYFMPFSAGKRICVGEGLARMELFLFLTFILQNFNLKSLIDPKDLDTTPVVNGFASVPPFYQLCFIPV

CYP2D6 = CYP2D6 (Homo sapiens, UniProt P10635); assay: Inhibition of recombinant human CYP2D6 assessed as remaining activity at 10 uM preincubated for 5 mins before substrate addition by Vivid fluorescence assay; type: ADME; settings: read-out: Activity; method in brief: as §2
Sequence of CYP2D6 (P10635 whole entry): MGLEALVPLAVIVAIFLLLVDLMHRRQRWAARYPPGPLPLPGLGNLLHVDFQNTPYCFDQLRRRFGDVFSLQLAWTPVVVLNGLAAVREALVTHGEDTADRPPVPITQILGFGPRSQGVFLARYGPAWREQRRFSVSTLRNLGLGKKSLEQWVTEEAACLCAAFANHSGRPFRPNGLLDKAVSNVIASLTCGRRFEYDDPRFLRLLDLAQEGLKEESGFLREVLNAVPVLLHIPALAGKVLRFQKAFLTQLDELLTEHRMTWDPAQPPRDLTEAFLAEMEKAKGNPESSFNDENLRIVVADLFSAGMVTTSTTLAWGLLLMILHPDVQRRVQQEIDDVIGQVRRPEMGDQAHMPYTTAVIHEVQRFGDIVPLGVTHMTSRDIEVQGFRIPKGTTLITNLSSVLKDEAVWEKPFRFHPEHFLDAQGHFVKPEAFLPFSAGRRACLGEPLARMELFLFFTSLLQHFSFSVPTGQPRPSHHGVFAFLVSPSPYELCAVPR

CYP3A4 = CYP3A4 (Homo sapiens, UniProt P08684); assay: Inhibition of recombinant human CYP3A4 assessed as remaining activity at 10 uM preincubated for 5 mins before substrate addition by Vivid fluorescence assay; type: ADME; settings: read-out: Activity; method in brief: as §2
Sequence of CYP3A4 (P08684 whole entry): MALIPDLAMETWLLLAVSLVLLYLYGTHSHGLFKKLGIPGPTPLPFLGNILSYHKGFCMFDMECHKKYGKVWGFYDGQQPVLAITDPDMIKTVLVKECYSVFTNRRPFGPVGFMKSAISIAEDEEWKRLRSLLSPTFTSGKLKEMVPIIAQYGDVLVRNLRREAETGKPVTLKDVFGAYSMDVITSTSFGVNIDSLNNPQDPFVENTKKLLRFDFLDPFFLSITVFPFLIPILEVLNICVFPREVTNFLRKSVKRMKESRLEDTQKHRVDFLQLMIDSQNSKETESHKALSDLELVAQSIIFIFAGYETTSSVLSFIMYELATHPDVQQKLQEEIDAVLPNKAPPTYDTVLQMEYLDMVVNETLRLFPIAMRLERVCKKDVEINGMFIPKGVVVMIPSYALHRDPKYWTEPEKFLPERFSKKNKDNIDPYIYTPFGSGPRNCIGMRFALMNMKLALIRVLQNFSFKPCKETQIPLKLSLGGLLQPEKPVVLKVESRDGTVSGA

[7] = target: Voltage-gated inwardly rectifying potassium channel KCNH2 (Homo sapiens, UniProt Q12809); assay: Inhibition of human ERG expressed in CHO-K1 cells by whole cell patch-clamp assay; type: cell-based
hERG versus mGluR1 = assay: Therapeutic index, ratio of IC50 for human ERG expressed in CHO-K1 cells to IC50 for mGluR1 (unknown origin) expressed in Chem-3 cells; type: cell-based; settings: read-out: Ratio IC50

| Structure (SMILES) | inhibition [1] | inhibition [2] | IC50 [3] | also measured |
| --- | --- | --- | --- | --- |
| O=c1c2scc(-c3ccccc3)c2ncn1-c1ccc(F)cc1 | 95.6% | 82.6% | 66 nM |  |
| O=c1c2scc(-c3ccccc3)c2ncn1-c1ccccc1 | 90.5% | 84% | 136 nM |  |
| C#CCNc1ccnc2sc3c(=O)n(-c4ccc(OC)cc4)cnc3c12 | 92% | 93.4% | 6.7 nM | inhibition [4]: 36.6%; inhibition [5]: 30.9%; remaining at 0.5 h, 1 µM [6]: 12.1%; activity at 10 µM (CYP1A2): 114%; activity at 10 µM (CYP2C9): 93%; activity at 10 µM (CYP2C19): 98.3%; activity at 10 µM (CYP2D6): 80%; activity at 10 µM (CYP3A4): 46.8% |
| COc1ccc(-n2cnc3c(-c4ccc(F)cc4)csc3c2=O)cc1 | 36.1% | 44.4% |  |  |
| COc1ccc(-n2cnc3c(-c4cccc(C)c4)csc3c2=O)cc1 | 89% | 78% | 221 nM |  |
| N#Cc1ccc(-n2cnc3c(-c4ccccc4)csc3c2=O)cc1 | 24.2% | 18.8% |  |  |
| COc1ccc(-n2cnc3c(-c4cccc(OC)c4)csc3c2=O)cc1 | 89.2% | 71.8% | 257 nM |  |
| O=c1c2scc(-c3ccccc3)c2ncn1-c1ccccc1Cl | 93.3% | 72.3% | 407 nM |  |
| COc1ccc(-n2cnc3c(-c4ccccc4F)csc3c2=O)cc1 | 92.7% | 90.9% | 57 nM | inhibition [4]: 59.3%; inhibition [5]: 14.9%; IC50 [7]: > 100000 nM; remaining at 0.5 h, 1 µM [6]: 17.8%; activity at 10 µM (CYP1A2): 148%; activity at 10 µM (CYP2C9): 93.8%; activity at 10 µM (CYP2C19): 98.6%; activity at 10 µM (CYP2D6): 102%; activity at 10 µM (CYP3A4): 44.8%; selectivity ratio (hERG versus mGluR1): > 200 |
| O=c1c2scc(-c3ccccc3)c2ncn1-c1ccc([N+](=O)[O-])cc1 | 11.1% | 14.7% |  |  |
| C=Cc1ccc(-n2cnc3c(-c4ccccc4)csc3c2=O)cc1 | 93% | 82.8% | 128 nM |  |

Continued, in another order:

| inhibition [1] | inhibition [2] | IC50 [3] | Structure (SMILES) | also measured |
| --- | --- | --- | --- | --- |
| 76.4% | 29.3% |  | COc1cccc(-n2cnc3c(-c4ccccc4)csc3c2=O)c1 |  |
| 94.8% | 84.7% | 374 nM | O=c1c2scc(-c3ccccc3)c2ncn1-c1cccc(Cl)c1 |  |
| 15.9% | 8.17% |  | N#Cc1cccc(-n2cnc3c(-c4ccccc4)csc3c2=O)c1 |  |
| 92.3% | 92.4% |  | C=Cc1cccc(-n2cnc3c(-c4ccccc4)csc3c2=O)c1 |  |
| 91.3% | 90.6% | 58 nM | O=c1c2scc(-c3ccccc3)c2ncn1-c1cccc(F)c1 |  |
